ChEMBL document CHEMBL1127562, “N-substituted spirosuccinimide, spiropyridazine, spiroazetidine, and acetic acid aldose reductase inhibitors derived from isoquinoline-1,3-diones. 2” (J Med Chem, 1994)
Calls of active or inactive are those of the source. The rule behind the calls is not given here.

What was measured:
[1] = target: Aldo-keto reductase family 1 member B1 (Bos taurus) (UniProt P16116); assay: Inhibition of aldose reductase activity in partially purified bovine lens preparation at 10e-5 M
Summary of the method: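 Partially purified bovine lens aldose reductase. Reduction of DL-glyceraldehyde substrate followed spectrophotometrically. Activity expressed as average inhibition at the tested concentrations, 1×10^-5, 1×10^-6, 1×10^-7 and 4×10^-6 M as printed; IC50 in M where given.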

Rattus norvegicus [2] = assay: Tested for in vivo inhibition of galactitol accumulation in the sciatic nerve of galactose-fed rats at the dose of 24.9 (mg/kg/day); assay type: functional
Summary of the method: (§1)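 Rats were given a 20% galactose diet for 4 days, with the test compound administered in the diet. Sciatic nerve galactitol accumulation was measured, and activity is given as % inhibition at the stated daily dose (mg/kg/day). Values are mean ± SEM, n = 6 animals; p < 0.01 unless indicated. NS means no significant inhibition of polyol accumulation.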

Rattus norvegicus [3] = assay: Tested for in vivo inhibition of galactitol accumulation in the lens of galactose-fed rats at the dose of 69.2 (mg/kg/day); NS=Not significant; assay type: functional, organism-based; settings: Lens of camera-type eye
Summary of the method: (§2)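 Galactosemic rats were fed 20% galactose for 4 days, with the compound mixed into the diet. […] galactitol accumulation was measured, and activity is given as % inhibition at the stated daily dose (mg/kg/day). Values are mean ± SEM of six animals; p < 0.01 unless indicated. NS means no significant inhibition of polyol accumulation.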

Rattus norvegicus [4] = assay: Tested for in vivo inhibition of galactitol accumulation in the sciatic nerve of galactose-fed rats at the dose of 69.2 (mg/kg/day); NS=Not significant; assay type: functional, organism-based
Summary of the method: (§3)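 Rats fed a 20% galactose diet for 4 days, with test compound given in the diet at the stated daily dose (mg/kg/day). Read-out is inhibition of galactitol (polyol) accumulation in sciatic nerve. Values are % inhibition, mean ± SEM of six animals; p < 0.01 unless marked (some p < 0.05). NS = no significant inhibition of polyol accumulation. Tolrestat was the reference standard.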

Rattus norvegicus [5] = assay: Tested for in vivo inhibition of galactitol accumulation in the lens of galactose-fed rats at the dose of 25.1 (mg/kg/day); NS=Not significant; assay type: functional, organism-based; settings: Lens of camera-type eye
Rattus norvegicus [6] = assay: Tested for in vivo inhibition of galactitol accumulation in the sciatic nerve of galactose-fed rats at the dose of 25.1 (mg/kg/day); NS=Not significant; assay type: functional, organism-based; summary of the method: as §1
Rattus norvegicus [7] = assay: Tested for in vivo inhibition of galactitol accumulation in the lens of galactose-fed rats at the dose of 97.1 (mg/kg/day); NS=Not significant; assay type: functional, organism-based; settings: Lens of camera-type eye; summary of the method: as §2
Rattus norvegicus [8] = assay: Tested for in vivo inhibition of galactitol accumulation in the sciatic nerve of galactose-fed rats at the dose of 97.1 (mg/kg/day); NS=Not significant; assay type: functional, organism-based; summary of the method: as §3
Rattus norvegicus [9] = assay: Tested for in vivo inhibition of galactitol accumulation in the lens of galactose-fed rats at the dose of 47.2 (mg/kg/day); NS=Not significant; assay type: functional, organism-based; settings: Lens of camera-type eye
Rattus norvegicus [10] = assay: Tested for in vivo inhibition of galactitol accumulation in the sciatic nerve of galactose-fed rats at the dose of 47.2 (mg/kg/day); NS=Not significant; assay type: functional, organism-based; summary of the method: as §1
Rattus norvegicus [11] = assay: Tested for in vivo inhibition of galactitol accumulation in the sciatic nerve of galactose-fed rats. at the dose of 1.0 (mg/kg/day); NS=Not significant; assay type: functional, organism-based; summary of the method: as §3
Rattus norvegicus [12] = assay: Tested for in vivo inhibition of galactitol accumulation in the lens of galactose-fed rats at the dose of 87.3 (mg/kg/day); NS=Not significant; assay type: functional, organism-based; settings: Lens of camera-type eye; summary of the method: as §2
Rattus norvegicus [13] = assay: Tested for in vivo inhibition of galactitol accumulation in the sciatic nerve of galactose-fed rats at the dose of 87.3 (mg/kg/day); NS=Not significant; assay type: functional, organism-based; summary of the method: as §3
Rattus norvegicus [14] = assay: Tested for in vivo inhibition of galactitol accumulation in the sciatic nerve of galactose-fed rats at the dose of 50 (mg/kg/day); assay type: functional; summary of the method: as §3
Rattus norvegicus [15] = assay: Tested for in vivo inhibition of galactitol accumulation in the lens of galactose-fed rats at the dose of 50 (mg/kg/day); assay type: functional, Lens of camera-type eye
Rattus norvegicus [16] = assay: Tested for in vivo inhibition of galactitol accumulation in the sciatic nerve of galactose-fed rats at the dose of 1.0 (mg/kg/day); NS=Not significant; assay type: functional, organism-based; summary of the method: as §1
Rattus norvegicus [17] = assay: Tested for in vivo inhibition of galactitol accumulation in the sciatic nerve of galactose-fed rats at the dose of 25.2 (mg/kg/day); NS=Not significant; assay type: functional, organism-based; summary of the method: as §1
Rattus norvegicus [18] = assay: Tested for in vivo inhibition of galactitol accumulation in the lens of galactose-fed rats at the dose of 25.2 (mg/kg/day); NS=Not significant; assay type: functional, organism-based; settings: Lens of camera-type eye
Rattus norvegicus [19] = assay: Tested for in vivo inhibition of galactitol accumulation in the sciatic nerve of galactose-fed rats at the dose of 25 (mg/kg/day); NS=Not significant; assay type: functional, organism-based; summary of the method: as §1
Rattus norvegicus [20] = assay: Tested for in vivo inhibition of galactitol accumulation in the lens of galactose-fed rats at the dose of 25 (mg/kg/day); NS=Not significant; assay type: functional, organism-based; settings: Lens of camera-type eye
[21] = target: Aldo-keto reductase family 1 member B1 (Bos taurus) (UniProt P16116); assay: Inhibition of aldose reductase activity in partially purified bovine lens preparation at 4*10 e-8 M
Rattus norvegicus [22] = assay: Tested for in vivo inhibition of galactitol accumulation in the sciatic nerve of galactose-fed rats at the dose of 98 (mg/kg/day); NS=Not significant; assay type: functional, organism-based; summary of the method: as §3
Rattus norvegicus [23] = assay: Tested for in vivo inhibition of galactitol accumulation in the lens of galactose-fed rats at the dose of 98 (mg/kg/day); NS=Not significant; assay type: functional, organism-based; settings: Lens of camera-type eye; summary of the method: as §2
Rattus norvegicus [24] = assay: Tested for in vivo inhibition of galactitol accumulation in the lens of galactose-fed rats at the dose of 55 (mg/kg/day); NS=Not significant; assay type: functional, organism-based; settings: Lens of camera-type eye
Rattus norvegicus [25] = assay: Tested for in vivo inhibition of galactitol accumulation in the sciatic nerve of galactose-fed rats at the dose of 55 (mg/kg/day); NS=Not significant; assay type: functional, organism-based; summary of the method: as §3

Question: For `CN1C(=O)CC2(C1=O)C(=O)N(Cc1cccc(C(F)(F)F)c1)C(=O)c1ccccc12` (stereo not drawn), which inhibition [1] is on record?
Answer: inactive

Question: And the Inhibition (Rattus norvegicus [2])?
Answer: 28%

Question: What does the source list for `CN1C(=O)c2ccccc2C(CC(=O)O)C1=O` (stereo not drawn)?
Answer: inhibition [1]: 70%; inhibition (Rattus norvegicus [3]): inactive; inhibition (Rattus norvegicus [4]): inactive

Question: For `CCNC(=O)CC1C(=O)N(Cc2ccc(Br)cc2F)C(=O)c2ccc(F)cc21` (stereo not drawn), which inhibition [1] is on record?
Answer: 80%

Question: What about the inhibition (Rattus norvegicus [5]) of the same molecule?
Answer: inactive

Question: And the inhibition (Rattus norvegicus [6])?
Answer: inactive

Question: What does the source list for `CCCCN1C(=O)c2ccccc2C(CC(=O)NC(=O)OC)C1=O` (stereo not drawn)?
Answer: inhibition [1]: inactive; inhibition (Rattus norvegicus [7]): inactive; inhibition (Rattus norvegicus [8]): inactive

Question: Which inhibition (Rattus norvegicus [9]) does the source give for `COC(=O)NC(=O)CC1C(=O)N(C)C(=O)c2ccc(OC)cc21` (stereo not drawn) here?
Answer: inactive

Question: What about the inhibition (Rattus norvegicus [10]) of the same molecule?
Answer: inactive

Question: What about the inhibition [1] of the same molecule?
Answer: 53%

Question: For `CCCCN1C(=O)CC2(C1=O)C(=O)N(Cc1ccc(Br)cc1F)C(=O)c1ccc(F)cc12` (stereo not drawn), which inhibition [1] is on record?
Answer: inactive

Question: And the inhibition (Rattus norvegicus [11])?
Answer: inactive

Question: What does the source list for `CCN1C(=O)c2ccccc2C(CC(=O)NC(=O)OC)C1=O` (stereo not drawn)?
Answer: inhibition (Rattus norvegicus [12]): inactive; inhibition [1]: inactive; inhibition (Rattus norvegicus [13]): inactive

Question: For `O=C1c2ccccc2C2(CC(=O)N(N=C3CCCC3)C2=O)C(=O)N1Cc1nc2cc(C(F)(F)F)ccc2s1` (stereo not drawn), which inhibition [1] is on record?
Answer: inactive

Question: And the Inhibition (Rattus norvegicus [14])?
Answer: 92%

Question: What about the Inhibition (Rattus norvegicus [15]) of the same molecule?
Answer: 28%

Question: With `CC1(CC(=O)O)C(=O)N(Cc2ccc(Cl)c(Cl)c2)C(=O)c2ccccc21` (stereo not drawn) as the molecule, how does the inhibition [1] read?
Answer: 45%

Question: For `CCN1C(=O)CC2(C1=O)C(=O)N(Cc1nc3cc(C(F)(F)F)ccc3s1)C(=O)c1ccc(F)cc12` (stereo not drawn), which inhibition [1] is on record?
Answer: inactive

Question: How did the inhibition (Rattus norvegicus [16]) turn out when `CCCCN1C(=O)CC2(C1=O)C(=O)N(Cc1ccc(Br)cc1F)C(=O)c1ccccc12` (stereo not drawn) was run?
Answer: inactive

Question: What about the inhibition [1] of the same molecule?
Answer: inactive

Question: For `CN1C(=O)CC2(C1=O)C(=O)N(C)C(=O)c1ccc(Cl)cc12` (stereo not drawn), which inhibition (Rattus norvegicus [16]) is on record?
Answer: inactive

Question: And the inhibition [1]?
Answer: inactive

Question: How did the inhibition [1] turn out when `CC(=O)NN1C(=O)CC2(C(=O)N(Cc3nc4cc(C(F)(F)F)ccc4s3)C(=O)c3ccccc32)C1=O` (stereo not drawn) was run?
Answer: inactive

Question: And the Inhibition (Rattus norvegicus [14])?
Answer: 94%

Question: What about the Inhibition (Rattus norvegicus [15]) of the same molecule?
Answer: 40%

Question: What does the source list for `O=C1c2ccccc2C2(CC(=O)N(N=C3CCOCC3)C2=O)C(=O)N1Cc1nc2cc(C(F)(F)F)ccc2s1` (stereo not drawn)?
Answer: inhibition [1]: inactive; Inhibition (Rattus norvegicus [14]): 94%; Inhibition (Rattus norvegicus [15]): 41%

Question: Which results are given for `COC(=O)NC(=O)CC1C(=O)N(C)C(=O)c2cc(OC)ccc21` (stereo not drawn)?
Answer: inhibition (Rattus norvegicus [17]): inactive; inhibition [1]: 72%; inhibition (Rattus norvegicus [18]): inactive

Question: Which inhibition (Rattus norvegicus [19]) does the source give for `NC(=O)CC1C(=O)N(Cc2ccc(Br)cc2F)C(=O)c2ccc(F)cc21` (stereo not drawn) here?
Answer: inactive

Question: What about the inhibition [1] of the same molecule?
Answer: 88%

Question: And the inhibition (Rattus norvegicus [20])?
Answer: inactive

Question: With `O=C(O)CC1C(=O)N(Cc2ccc(Cl)c(Cl)c2)C(=O)c2ccccc21` (stereo not drawn) as the molecule, how does the inhibition [21] read?
Answer: 58%

Question: What about the inhibition (Rattus norvegicus [22]) of the same molecule?
Answer: inactive

Question: What about the inhibition (Rattus norvegicus [23]) of the same molecule?
Answer: inactive

Question: With `CCCN1C(=O)CC2(C1=O)C(=O)N(Cc1ccc(Br)cc1F)C(=O)c1ccccc12` (stereo not drawn) as the molecule, how does the inhibition (Rattus norvegicus [16]) read?
Answer: inactive

Question: What about the inhibition [1] of the same molecule?
Answer: inactive

Question: For `CCN1C(=O)CC2(C1=O)C(=O)N(Cc1ccc(Br)cc1F)C(=O)c1ccc(F)cc12` (stereo not drawn), which inhibition [1] is on record?
Answer: inactive

Question: Which inhibition (Rattus norvegicus [24]) does the source give for `O=C1CC2(N1)C(=O)N(Cc1ccc(Br)cc1F)C(=O)c1ccccc12` (stereo not drawn) here?
Answer: inactive

Question: What about the inhibition (Rattus norvegicus [25]) of the same molecule?
Answer: inactive
